# Screens as filed in PubChem BioAssay.
# Rows were chosen to be rich in hits. Some 1.4% of all compounds tested hit in one or more screens of this group.
# Arr AP2 block: blocks beta-arrestin peptide binding to AP2 adaptin | FITC-arrestin peptide / GST-AP2 beads, flow cytometry; AP2 beta2 appendage carries R879A mutation | inhibition, % at 10 µM | 0.31% of 340,000 active;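 active = inhibition above a set limit, near 3 SD of compounds lacking own fluorescence, cut at about 54% in these data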;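 note: plate controls were DMSO wells for no effect and 5 µM unlabelled arrestin peptide for full effect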
#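 system = GST-tagged AP2 beta2-adaptin appendage (R879A) on 4 µm glutathione beads | reagent = FITC-labelled arrestin peptide probe, 50 nM final | schedule = compound with beads 12 min RT, then probe 1 h RT | signal = HyperCyt-sampled flow cytometry, FL1 channel, ex 488/em 535 nm | read-out = percent response from loss of bead-bound FITC fluorescence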
# HTR5A ag: activates human HTR5A in OPRM1-OPRD1 agonist counter-screen; AID 504692; 0.61% of 340,000 active; HTR5A agonist assay, luminescence, cell-based; activation, % at 9.3 µM; P47898; in the data active = activation mostly above about 9.5%, no sharp cut-off; inactive = mostly below about 7.6%;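 note: 0% = cells with vehicle only and 100% = reference agonist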
# DAGLB inh: diacylglycerol lipase beta (human) inhibition; Q8NCG7; HEK293T DAGLB membrane lysate, EnzChek fluorogenic substrate; inhibition, % at 5.17 µM; 0.059% of 340,000 active; AID 504411; in the data active = inhibition above about 34%;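 note: 0% = enzyme with vehicle and 100% = wells lacking enzyme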
# MOR-DOR ag: OPRM1-OPRD1 heterodimerization agonism; activation, % at 9.3 µM; cells, luminescence; AID 504326; 0.3% of 340,000 active; in the data active = activation above about 18%;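 note: 0% = vehicle-treated cells and 100% = reference agonist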
# Target sequence (P35372 whole entry, looked up): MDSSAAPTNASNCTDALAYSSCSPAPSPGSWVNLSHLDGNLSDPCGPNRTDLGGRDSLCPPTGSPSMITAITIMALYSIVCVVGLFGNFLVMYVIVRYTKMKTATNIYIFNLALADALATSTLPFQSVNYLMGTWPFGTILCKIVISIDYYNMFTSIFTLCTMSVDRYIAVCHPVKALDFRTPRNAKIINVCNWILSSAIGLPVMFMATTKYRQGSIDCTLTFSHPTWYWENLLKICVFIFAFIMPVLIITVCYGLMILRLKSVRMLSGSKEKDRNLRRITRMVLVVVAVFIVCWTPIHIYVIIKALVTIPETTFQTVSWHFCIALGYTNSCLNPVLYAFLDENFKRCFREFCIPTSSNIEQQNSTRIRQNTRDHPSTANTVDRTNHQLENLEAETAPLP
# Target sequence (P41143 whole entry, looked up): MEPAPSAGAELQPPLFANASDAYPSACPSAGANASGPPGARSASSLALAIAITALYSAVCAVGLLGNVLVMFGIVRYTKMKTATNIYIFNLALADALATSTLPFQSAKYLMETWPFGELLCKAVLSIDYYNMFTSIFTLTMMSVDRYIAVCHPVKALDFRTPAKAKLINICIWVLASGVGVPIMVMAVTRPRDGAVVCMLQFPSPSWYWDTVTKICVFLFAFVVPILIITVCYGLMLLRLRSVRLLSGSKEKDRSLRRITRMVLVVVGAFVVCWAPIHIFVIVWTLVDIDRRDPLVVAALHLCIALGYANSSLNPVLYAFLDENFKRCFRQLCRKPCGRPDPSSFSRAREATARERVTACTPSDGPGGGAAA
# HTR5A inv ctr: inverse agonist of human HTR5A in OPRM1-OPRD1 counter-screen. HTR5A cell line, luminescence, inverse agonism. P47898. inhibition, % at 9.3 µM. 0.083% of 340,000 active; in the data active = inhibition mostly above about 23%, no sharp cut-off; inactive = mostly below about 18%;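 note: 0% = cells with DMSO and 100% = no-cell wells with DMSO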
# MOR-DOR inv ag: mu-delta opioid heterodimer inverse agonism; cell-based MOR-DOR heterodimer luminescence; P35372+P41143; inhibition, % at 9.3 µM; 0.21% of 340,000 active; in the data active = inhibition above about 22%, passing the limit was not always enough;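 note: 0% = cells with DMSO and 100% = wells without cells with DMSO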
# MOR-DOR inv conf: OPRM1-OPRD1 heterodimer inverse agonism, confirmation | shares compounds with MOR-DOR inv ag | cells expressing OPRM1/OPRD1 heterodimer, luminescence | inhibition, % at 9.3 µM | 20% of 580 active; in the data active = inhibition above about 32%;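 note: 0% = cells with DMSO and 100% = wells lacking cells with DMSO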
# HTR5A inv ctr2: counter-screen for OPRM1-OPRD1 inverse agonists: human HTR5A inverse agonism; shares compounds with MOR-DOR inv ag; HTR5A-expressing cells, luminescence; inhibition, % at 9.3 µM; 580 tested, under 10 active; AID 504914; call rule not given here;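 note: 0% = cells with DMSO and 100% = no-cell wells with DMSO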
# An asterisk follows results filed as active; i = inactive; / = no result given.
SMILES,Arr AP2 block,HTR5A ag,DAGLB inh,MOR-DOR ag,HTR5A inv ctr,MOR-DOR inv ag,MOR-DOR inv conf,HTR5A inv ctr2
CC1=C(C)CC2C(C1)C(=O)c1ccc(Br)cc1S2(=O)=O (stereo unspecified),1,5,-5,-10,-15,58*,56*,4
Cc1ccc(C(=O)COC(=O)CN2C(=O)C3C4CCC(C4)C3C2=O)cc1[N+](=O)[O-] (stereo unspecified),18,-6,0,-9,23,53*,-32,5
CC(C)C1C(=O)N(Cc2cn(CC3CCCCC3)nn2)CCS(=O)(=O)N1Cc1ccc(-c2cccc(CO)c2)cc1 (stereo unspecified),/,/,-2,/,/,/,/,/
CC1=CC(=O)C(Sc2ccc(C)cc2)=CC1=O,/,/,-2,/,/,/,/,/
CSCCC1NC(=S)N(Cc2ccccc2)C1=O (stereo unspecified),0,-1,-1,-9,2,42*,-300,-25
COc1cc([N+](=O)[O-])cc(/C=N/NC(=O)c2ccc(C)nc2)c1O,5,-2,5,-4,8,22*,i,-30
O=C1C2=C(c3ccccc31)[N+](=O)C1CCCCC1N2[O-] (stereo unspecified),-9,2,2,-13,17,56*,3,2
CC(C)N1CCN(c2ccncc2S(=O)(=O)N2CCN(C)CC2)CC1,/,/,-3,/,/,/,/,/
COc1ccc(/C=C(/C(=O)c2cccs2)N2C=CC=CC2=C(C#N)C#N)cc1,-1,-6,-5,-1,7,6,/,/
CCCCN1C(=O)C(CC(=O)NC2CC2)CC(C(=O)N2CCOCC2)=C1C (stereo unspecified),/,/,0,/,/,/,/,/
Cc1ccc(C(=O)COC(=O)CCC(=O)Nc2cc(Cl)ccc2Cl)cc1[N+](=O)[O-],3,-13,-3,-12,33,52*,36*,10
Cn1cnc([N+](=O)[O-])c1Sc1ncccc1N,6,-12,-1,-9,29*,46*,-4,17
COc1ccc(-c2nc(=S)c3c(n2Cc2cccnc2)CC(C)(C)OC3)cc1,-11,1,0,-7,-23,33*,42*,5
NC(=O)C1CCN(C(=O)c2ccc(Cl)c(NC(=O)c3cccs3)c2)CC1,/,/,1,/,/,/,/,/
CSc1ccc(/C=C/C(=O)OCC(=O)NC2CCCC2)cc1,/,/,0,/,/,/,/,/
O=C1N=C(c2ccccc2)S/C1=C\c1cccs1,6,0,4,-6,-8,34*,-434,-45
COC(=O)[C@H]1C[C@@]2(O)CN(S(=O)(=O)c3ccc(C)cc3)C[C@@]2(OC(=O)NC2CCCC2)C[C@H]1C(=O)OC,/,/,-2,/,/,/,/,/
O=C(O)c1cccc2c1C(=O)c1ccccc1C2=O,5,-1,2,-1,2,3,/,/
COCOCCn1cc(CN2CCS(=O)(=O)N(Cc3ccc(-c4ccncc4)cc3)C(CC(C)C)C2=O)nn1 (stereo unspecified),/,/,2,/,/,/,/,/
COC(=O)c1nc(-c2ccccc2)oc1N(C)C,22,1,-2,-3,3,13,/,/
COC(=O)c1ccccc1NC(=O)N1c2ccccc2CC1C (stereo unspecified),5,-4,-11,3,9,-14,/,/
Cn1cnc([N+](=O)[O-])c1S(=O)(=O)Oc1ccccc1,-8,-5,-4,-8,21,40*,9,14
NNc1nc(-c2ccccc2)cc(-c2ccc(Br)cc2)n1,-10,-11,-14,-14,-18,70*,78*,25
COc1ccc2[nH]c3c(=O)n4c(nc3c2c1)SCC4,7,0,2,0,1,3,/,/
CCOc1ccc(C=NNc2ccc(S(=O)(=O)Nc3ccccc3C(=O)O)cc2[N+](=O)[O-])cc1OC,2,-4,14,-2,17,11,/,/
SMILES,Arr AP2 block,HTR5A ag,DAGLB inh,MOR-DOR ag,HTR5A inv ctr,MOR-DOR inv ag,MOR-DOR inv conf,HTR5A inv ctr2
CCCCCCC[C@@H](C/C=C/CCC(=O)N(C)C/C(=C/Cl)C/C(=C\C(=O)N1CC(OC)=CC1=O)OC)OC,-7,0,-3,-8,-1,39*,-22,-120
Cc1ccc(C)c(S(=O)(=O)NCc2cccnc2)c1,-2,-3,0,-2,-27,11,/,/
Cc1ccc(OCC(=O)OCC(=O)c2cccc([N+](=O)[O-])c2)cc1C,19,-5,-4,-8,19,44*,-26,4
O=C(CCC(=O)OCC(=O)c1cccc([N+](=O)[O-])c1)Nc1ccccc1Cl,-8,-12,2,-17,26,77*,-56,1
c1ccc(C2OC3c4cccc5cccc(c45)C3N2c2ccccc2)cc1 (stereo unspecified),2,-4,0,-8,9,38*,-41,-2
C[C@H](CO)N1C[C@H](C)[C@H](CN(C)S(C)(=O)=O)OCc2cnnn2CCCC1=O,/,/,-3,/,/,/,/,/
C[C@@H]1CN([C@H](C)CO)S(=O)(=O)c2ccc(Br)cc2O[C@H]1CN(C)S(C)(=O)=O,/,/,-5,/,/,/,/,/
Cc1ccc(NCN2C(=O)C(=O)c3ccccc32)nc1,2,-5,-1,-14,-13,70*,59*,17
CNC(=O)c1nnsc1S(=O)(=O)c1ccc(Cl)cc1,5,-6,-4,-6,17,32*,-10,-10
CC1=C(C(=O)N2CCOCC2)CC(CC(=O)NC(c2ccccc2)c2ccccc2)C(=O)N1Cc1ccc(F)cc1 (stereo unspecified),/,/,0,/,/,/,/,/
CN(C1CCCCC1)S(=O)(=O)c1ccc2c(c1)c(=O)c(C(=O)O)cn2C,/,/,2,/,/,/,/,/
Cc1ccc(C(=O)COC(=O)CN2C(=O)C3C4C=CC(C4)C3C2=O)cc1[N+](=O)[O-] (stereo unspecified),-2,-4,-2,-5,12,38*,-70,-15
CN1C(=O)/C(=C/c2ccc(O)c([N+](=O)[O-])c2)N(C)C1=S,-26,5,16,-6,11,33*,8,19
O=C(NNC(=S)NC(=O)C12CC3CC(CC(C3)C1)C2)c1ccncc1,-8,-7,2,-7,6,42*,14,-5
